According to ChEMBL document CHEMBL4765291, “Design, synthesis and biological evaluation of novel 3,4-dihydro-2(1H)-quinolinone derivatives as potential chitin synthase inhibitors and antifungal agents” (Eur J Med Chem, 2020):
pIC50: −log10 of the molar value. ≈ marks a conversion by molar mass, not a printed value.

Tests used:
[1] = tested on: Pseudomonas aeruginosa; test: Antibacterial activity against Pseudomonas aeruginosa ATCC 9027; format: functional
How it was run: (§1)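 Two-fold serial broth dilution in 96-well plates following National Committee standards; compounds tested at different concentrations. Medium: beef extract peptone (1% peptone, 0.3% beef extract, 0.5% NaCl). Incubation 18–24 h. MIC recorded; streptomycin and norfloxacin as control drugs; each group tested in triplicate.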

[2] = tested on: Aspergillus fumigatus; test: Antifungal activity against Aspergillus fumigatus GIMCC 3.19 incubated for 48 hrs by two-fold broth dilution analysis; format: functional
How it was run: (§2)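 Stock solutions in DMSO, diluted to 0.25–512 µg/mL; two-fold serial broth dilution in 96-well plates. Fungi grown on modified Sabouraud chloramphenicol agar (1% peptone, 2% glucose, […]). Incubated 48 h at 37 °C, then MIC (µg/mL) recorded. Fluconazole and polyoxin B as positive controls; each group tested in triplicate.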

[3] = tested on: Escherichia coli; test: Antibacterial activity against Escherichia coli JM 109
[4] = tested on: Proteus vulgaris; test: Antibacterial activity against Bacillus proteus ATCC 8427; format: functional; how it was run: as §1
[5] = tested on: Aspergillus flavus; test: Antifungal activity against Aspergillus flavus ATCC 16870 incubated for 48 hrs by two-fold broth dilution analysis; format: functional; how it was run: as §2
[6] = tested on: Cryptococcus neoformans; test: Antifungal activity against Cryptococcus neoformans ATCC 32719 incubated for 48 hrs by two-fold broth dilution analysis; format: functional; how it was run: as §2
[7] = tested on: Candida tropicalis; test: Inhibition of Candida tropicalis ATCC 750 chitin synthase at 300 ug/ml using UDP-GlcNAc as substrate relative to control; conditions: dose 300.0 µg/ml
How it was run: (§3)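 Chitin synthase prepared from C. tropicalis ATCC 750 by low- and high-speed centrifugation. DMSO stocks (10 mg/mL) diluted in 50 mM Tris-HCl pH 7.5; test concentrations 300–9.375 µg/mL. Chitin synthesized in WGA-coated wells, bound with WGA-HRP, washed, developed with TMB/H2O2, stopped with 2 M H2SO4, OD read. Duplicate; polyoxin B positive control.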

[8] = tested on: Candida albicans; test: Antifungal activity against Candida albicans ATCC 76615 incubated for 48 hrs by two-fold broth dilution analysis; format: functional; how it was run: as §2
[9] = tested on: Staphylococcus aureus; test: Antibacterial activity against methicillin-resistant Staphylococcus aureus N. 315; format: functional
How it was run: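 Two-fold serial broth dilution in 96-well plates per national clinical standard; beef extract peptone medium (1% peptone, 0.3% beef extract, 0.5% NaCl, […]). Compounds from DMSO stock diluted to test concentrations; incubation 18–24 h. MIC recorded; each group tested independently in triplicate.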

[10] = tested on: Staphylococcus aureus; test: Antibacterial activity against Staphylococcus aureus ATCC 25923; format: functional; how it was run: as §1
[11] = tested on: Bacillus subtilis; test: Antibacterial activity against Bacillus subtilis ATCC 6633; format: functional; how it was run: as §1
[12] = tested on: Candida albicans; test: Antifungal activity against Candida albicans ATCC 90023 incubated for 48 hrs by two-fold broth dilution analysis; format: functional; how it was run: as §2
[13] = Inhibition of Candida tropicalis ATCC 750 chitin synthase using UDP-GlcNAc as substrate; how it was run: as §3

Structure (SMILES)	MIC [1] [µg/mL]	MIC [2] [µg/mL]	MIC [3] [µg/mL]	MIC [4] [µg/mL]	MIC [5] [µg/mL]	MIC [6] [µg/mL]	inhibition [7] [%]	MIC [8] [µg/mL]	MIC [9] [µg/mL]	MIC [10] [µg/mL]	MIC [11] [µg/mL]	MIC [12] [µg/mL]	pIC50 [13]
O=C(/C=C/C(=O)NC1Cc2ccccc2NC1=O)Nc1ccc(F)cc1 (stereo unspecified)	256 (≈ 724 µM)	4 (≈ 11.3 µM)	256 (≈ 724 µM)	256 (≈ 724 µM)	8 (≈ 22.6 µM)	8 (≈ 22.6 µM)	51.2	2 (≈ 5.66 µM)	512 (≈ 1450 µM)	128 (≈ 362 µM)	512 (≈ 1450 µM)	2 (≈ 5.66 µM)	3.47
O=C(/C=C/C(=O)NC1Cc2ccccc2NC1=O)Nc1ccccc1Cl (stereo unspecified)	256 (≈ 692 µM)	8 (≈ 21.6 µM)	256 (≈ 692 µM)	512 (≈ 1380 µM)	8 (≈ 21.6 µM)	16 (≈ 43.3 µM)	46.7	4 (≈ 10.8 µM)	512 (≈ 1380 µM)	128 (≈ 346 µM)	512 (≈ 1380 µM)	2 (≈ 5.41 µM)	–
CCn1cc(C(=O)O)c(=O)c2cc(F)c(N3CCNCC3)cc21 [NORFLOXACIN]	8 (≈ 25.1 µM)	–	8 (≈ 25.1 µM)	2 (≈ 6.26 µM)	–	–	–	–	4 (≈ 12.5 µM)	2 (≈ 6.26 µM)	4 (≈ 12.5 µM)	–	–
Cc1cc(C)cc(NC(=O)/C=C/C(=O)NC2Cc3ccccc3NC2=O)c1 (stereo unspecified)	256 (≈ 704 µM)	2 (≈ 5.5 µM)	256 (≈ 704 µM)	512 (≈ 1410 µM)	1 (≈ 2.75 µM)	16 (≈ 44 µM)	71.5	4 (≈ 11 µM)	512 (≈ 1410 µM)	128 (≈ 352 µM)	256 (≈ 704 µM)	2 (≈ 5.5 µM)	3.72
OC(Cn1cncn1)(Cn1cncn1)c1ccc(F)cc1F [FLUCONAZOLE]	–	2 (≈ 6.53 µM)	–	–	2 (≈ 6.53 µM)	2 (≈ 6.53 µM)	–	1 (≈ 3.27 µM)	–	–	–	1 (≈ 3.27 µM)	–
NC(=O)OC[C@H](O)[C@@H](O)[C@H](N)C(=O)N[C@H](C(=O)O)[C@H]1O[C@@H](n2cc(CO)c(=O)[nH]c2=O)[C@H](O)[C@@H]1O [POLYOXIN B]	–	2 (≈ 3.94 µM)	–	–	4 (≈ 7.88 µM)	4 (≈ 7.88 µM)	87.5	2 (≈ 3.94 µM)	–	–	–	4 (≈ 7.88 µM)	4.05
O=C(/C=C/C(=O)NC1Cc2ccccc2NC1=O)Nc1ccccc1F (stereo unspecified)	512 (≈ 1450 µM)	1 (≈ 2.83 µM)	512 (≈ 1450 µM)	512 (≈ 1450 µM)	8 (≈ 22.6 µM)	16 (≈ 45.3 µM)	48.9	8 (≈ 22.6 µM)	512 (≈ 1450 µM)	256 (≈ 724 µM)	256 (≈ 724 µM)	4 (≈ 11.3 µM)	–
COc1ccc(NC(=O)/C=C/C(=O)NC2Cc3ccccc3NC2=O)cc1 (stereo unspecified)	512 (≈ 1400 µM)	4 (≈ 10.9 µM)	512 (≈ 1400 µM)	256 (≈ 701 µM)	2 (≈ 5.47 µM)	16 (≈ 43.8 µM)	74.6	2 (≈ 5.47 µM)	256 (≈ 701 µM)	128 (≈ 350 µM)	256 (≈ 701 µM)	1 (≈ 2.74 µM)	3.68
O=C(/C=C/C(=O)NC1Cc2ccccc2NC1=O)Nc1ccc(Br)cc1 (stereo unspecified)	512 (≈ 1240 µM)	4 (≈ 9.66 µM)	512 (≈ 1240 µM)	512 (≈ 1240 µM)	4 (≈ 9.66 µM)	16 (≈ 38.6 µM)	40.3	2 (≈ 4.83 µM)	256 (≈ 618 µM)	128 (≈ 309 µM)	512 (≈ 1240 µM)	2 (≈ 4.83 µM)	–
Cc1ccc(NC(=O)/C=C/C(=O)NC2Cc3ccccc3NC2=O)cc1 (stereo unspecified)	512 (≈ 1470 µM)	4 (≈ 11.4 µM)	256 (≈ 733 µM)	256 (≈ 733 µM)	4 (≈ 11.4 µM)	16 (≈ 45.8 µM)	58.7	4 (≈ 11.4 µM)	256 (≈ 733 µM)	128 (≈ 366 µM)	512 (≈ 1470 µM)	2 (≈ 5.72 µM)	3.59
